Source: ChEMBL document CHEMBL4616646, “Synthesis and Cytotoxicity Studies of Stilbene Long-Chain Fatty Acid Conjugates” (J Nat Prod, 2020)

Assays:
KB 3-1 = experiment: Cytotoxicity against human KB3-1 cells after 68 hrs by MTT assay; type: functional, cell-based; settings: KB 3-1, 68 h
Summary of the method: (§1)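 Cells grown in DMEM with 10% FBS and 1% P/S at 37 °C under 5% CO₂, trypsinized and seeded at ~5 × 10⁴ cells per well. Test drugs added after attachment at 0.1 to 100 μM. After 68 h, MTT (4 mg/mL) added for 4 h, supernatant discarded, formazan dissolved in DMSO, absorbance read at 570 nm. IC50 taken as concentration giving ~50% survival; mean ± SD of three independent experiments.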

NCI-H460 = experiment: Cytotoxicity against human NCI-H460 cells after 68 hrs by MTT assay; type: functional, cell-based; settings: NCI-H460, 68 h; summary of the method: as §1
HEK293 = experiment: Cytotoxicity against HEK293 cells after 68 hrs by MTT assay; type: cell-based; settings: Homo sapiens, HEK293, 68 h; summary of the method: as §1
MCF7 = experiment: Cytotoxicity against human MCF7 cells after 68 hrs by MTT assay; type: functional, cell-based; settings: MCF7, 68 h; summary of the method: as §1

`CCCCC/C=C\C/C=C\CCCCCCCC(=O)Oc1cc(/C=C\c2cc(OC)c(OC)c(OC)c2)ccc1OC` was tested, and the IC50 (KB 3-1) was 20 nM, the IC50 (NCI-H460) was 20 nM and the IC50 (HEK293) was 20 nM. It also gave an IC50 (MCF7) greater than 10000 nM.

In the case of `CC/C=C\C/C=C\C/C=C\CCCCCCCC(=O)Oc1cc(/C=C\c2cc(OC)c(OC)c(OC)c2)ccc1OC`, the IC50 (KB 3-1) is reported as 30 nM, the IC50 (NCI-H460) is reported as 10 nM and the IC50 (HEK293) is reported as 23 nM. It also gave an IC50 (MCF7) greater than 10000 nM.

`CCCCCCCCCCCCCCCCCC(=O)Oc1cc(/C=C\c2cc(OC)c(OC)c(OC)c2)ccc1OC` gave an IC50 (KB 3-1) of 30 nM, an IC50 (NCI-H460) of 30 nM and an IC50 (HEK293) of 30 nM. It also gave an IC50 (MCF7) of 240 nM.

In the case of `CCCCC/C=C\C/C=C\CCCCCCCC(=O)Oc1cc(/C=C/c2cc(OC)c(OC)c(OC)c2)ccc1OC`, the IC50 (KB 3-1) is reported as 4900 nM, the IC50 (NCI-H460) is reported as 2400 nM and the IC50 (HEK293) is reported as 2600 nM. For the same compound, the IC50 (MCF7) was greater than 10000 nM.

`CCCCCCCC/C=C\CCCCCCCC(=O)Oc1cc(/C=C\c2cc(OC)c(OC)c(OC)c2)ccc1OC` was tested, and the IC50 (KB 3-1) was 30 nM, the IC50 (NCI-H460) was 310 nM and the IC50 (HEK293) was 30 nM. For the same compound, the IC50 (MCF7) was greater than 10000 nM.

For `CCCCC/C=C\C/C=C\CCCCCCCC(=O)Oc1ccc(/C=C/c2cc(OC)c(OC)c(OC)c2)cc1OC`, the IC50 (KB 3-1) was greater than 100000 nM, the IC50 (NCI-H460) was greater than 100000 nM and the IC50 (HEK293) was greater than 100000 nM. It also gave an IC50 (MCF7) greater than 100000 nM.

Compound `CCCCCCCC/C=C\CCCCCCCC(=O)Oc1ccc(/C=C/c2cc(OC)c(OC)c(OC)c2)cc1OC` has an IC50 (KB 3-1) greater than 100000 nM, an IC50 (NCI-H460) greater than 100000 nM and an IC50 (HEK293) greater than 100000 nM. For the same compound, the IC50 (MCF7) was greater than 100000 nM.

`CC/C=C\C/C=C\C/C=C\CCCCCCCC(=O)Oc1cc(/C=C/c2cc(OC)c(OC)c(OC)c2)ccc1OC` showed an IC50 (KB 3-1) of 2400 nM, an IC50 (NCI-H460) greater than 10000 nM and an IC50 (HEK293) of 2400 nM. It also gave an IC50 (MCF7) greater than 10000 nM.

`CCCCCCCCCCCCCCCCCC(=O)Oc1cc(/C=C/c2cc(OC)c(OC)c(OC)c2)ccc1OC` was tested, and the IC50 (KB 3-1) was greater than 10000 nM, the IC50 (NCI-H460) was greater than 10000 nM and the IC50 (HEK293) was 2900 nM. The IC50 (MCF7) was greater than 10000 nM.

`CC/C=C\C/C=C\C/C=C\CCCCCCCC(=O)Oc1ccc(/C=C/c2cc(OC)c(OC)c(OC)c2)cc1OC` gave an IC50 (KB 3-1) greater than 100000 nM, an IC50 (NCI-H460) greater than 100000 nM and an IC50 (HEK293) greater than 100000 nM. The IC50 (MCF7) was greater than 100000 nM.

`CCCCCCCCCCCCCCCCCC(=O)Oc1ccc(/C=C\c2cc(OC)c(OC)c(OC)c2)cc1OC` was tested, and the IC50 (KB 3-1) was 3100 nM, the IC50 (NCI-H460) was greater than 10000 nM and the IC50 (HEK293) was 3900 nM. It also gave an IC50 (MCF7) of 7700 nM.

Compound `CCCCCCCCCCCCCCCCCC(=O)Oc1ccc(/C=C/c2cc(OC)c(OC)c(OC)c2)cc1OC` has an IC50 (KB 3-1) greater than 100000 nM, an IC50 (NCI-H460) greater than 100000 nM and an IC50 (HEK293) greater than 100000 nM. For the same compound, the IC50 (MCF7) was greater than 100000 nM.

For `COc1cc2c(c(OC)c1OC)-c1ccc(OC)c(=O)cc1[C@@H](NC(C)=O)CC2` [COLCHICINE], the IC50 (KB 3-1) was 20 nM, the IC50 (NCI-H460) was 60 nM and the IC50 (HEK293) was 20 nM. For the same compound, the IC50 (MCF7) was 60 nM.

`COc1ccc(/C=C\c2cc(OC)c(OC)c(OC)c2)cc1O` [COMBRETASTATIN A4] showed an IC50 (KB 3-1) of 10 nM, an IC50 (NCI-H460) of 10 nM and an IC50 (HEK293) of 10 nM. For the same compound, the IC50 (MCF7) was 90 nM.

In the case of `COc1ccc(/C=C/c2cc(OC)c(OC)c(OC)c2)cc1O` [E-COMBRETASTATIN A-4], the IC50 (KB 3-1) is reported as 100 nM, the IC50 (NCI-H460) is reported as 250 nM and the IC50 (HEK293) is reported as 200 nM. It also gave an IC50 (MCF7) of 110 nM.
